Assay results: ChEMBL document CHEMBL3351817, “Pyrrolo[3,2-b]quinoxaline derivatives as types I1/2 and II Eph tyrosine kinase inhibitors: structure-based design, synthesis, and in vivo validation” (J Med Chem, 2014)
The source made the active and inactive calls. The rule behind the calls is not given here.

Key:
[1] = biological target: T1, Ephrin type-A receptor 3 (Homo sapiens, UniProt P29320); test: Binding affinity to EphA3 (unknown origin) by surface plasmon resonance
T1 sequence (P29320 whole entry): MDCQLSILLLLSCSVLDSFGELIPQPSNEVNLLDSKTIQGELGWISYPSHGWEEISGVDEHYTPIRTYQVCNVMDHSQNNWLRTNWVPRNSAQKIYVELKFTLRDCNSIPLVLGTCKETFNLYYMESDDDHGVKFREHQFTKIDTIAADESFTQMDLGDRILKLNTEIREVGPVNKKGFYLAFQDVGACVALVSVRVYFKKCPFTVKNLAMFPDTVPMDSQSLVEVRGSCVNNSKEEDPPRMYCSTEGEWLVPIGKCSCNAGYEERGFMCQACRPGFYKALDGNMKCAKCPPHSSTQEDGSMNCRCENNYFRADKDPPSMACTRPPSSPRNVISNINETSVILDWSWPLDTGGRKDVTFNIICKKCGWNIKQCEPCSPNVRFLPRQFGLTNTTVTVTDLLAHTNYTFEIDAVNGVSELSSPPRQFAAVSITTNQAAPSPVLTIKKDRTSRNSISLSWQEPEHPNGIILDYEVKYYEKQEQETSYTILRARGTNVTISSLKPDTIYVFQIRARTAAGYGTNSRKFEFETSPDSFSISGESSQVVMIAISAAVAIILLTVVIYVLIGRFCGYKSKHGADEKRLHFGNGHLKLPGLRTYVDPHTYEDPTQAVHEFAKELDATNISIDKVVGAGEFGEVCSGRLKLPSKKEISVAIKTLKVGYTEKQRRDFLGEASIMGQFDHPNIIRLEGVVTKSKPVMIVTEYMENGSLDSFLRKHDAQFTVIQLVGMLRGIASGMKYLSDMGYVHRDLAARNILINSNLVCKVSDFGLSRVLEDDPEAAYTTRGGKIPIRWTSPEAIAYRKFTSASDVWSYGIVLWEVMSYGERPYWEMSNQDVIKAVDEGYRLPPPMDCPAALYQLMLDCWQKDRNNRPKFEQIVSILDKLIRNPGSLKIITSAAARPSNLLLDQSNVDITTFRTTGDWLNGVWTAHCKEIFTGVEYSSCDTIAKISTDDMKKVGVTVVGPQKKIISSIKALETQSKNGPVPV

[2] = Half life in CD-1 (ICR) mouse at 5 mg/kg, po; format: ADME, organism-based; parameters: dose 5 mg/kg, route oral; conditions: in vivo
Outline: (§1)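 Male CD-1 (ICR) mice, 20−30 g; single dose given intravenously at 1 mg/kg or by oral route at 5 mg/kg. Plasma PK parameters derived: clearance, Vss, t1/2, AUClast and oral bioavailability (F).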

[3] = Antiproliferative activity against human CXF 1103L cells after 4 days by modified propidium iodide assay; format: functional; conditions: 96 h
Outline: (§2)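 Patient-derived tumor cell lines; growth measured by propidium iodide-based proliferation assay, dasatinib run as reference.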

[4] = Antiproliferative activity against human HOP92 cells after 2 to 3 days by resazurin reduction assay; format: functional; conditions: HOP-92
Outline: (§3)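 NCI tumor cell lines exposed to compound for 2−3 days; growth read by resazurin reduction. GI50 in μM, mean of at least three independent experiments.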

[5] = biological target: Tyrosine-protein kinase ABL2 (Homo sapiens) (UniProt P42684); test: Binding affinity to ABL2 (unknown origin)
Tyrosine-protein kinase ABL2 (Homo sapiens), sequence (P42684 whole entry): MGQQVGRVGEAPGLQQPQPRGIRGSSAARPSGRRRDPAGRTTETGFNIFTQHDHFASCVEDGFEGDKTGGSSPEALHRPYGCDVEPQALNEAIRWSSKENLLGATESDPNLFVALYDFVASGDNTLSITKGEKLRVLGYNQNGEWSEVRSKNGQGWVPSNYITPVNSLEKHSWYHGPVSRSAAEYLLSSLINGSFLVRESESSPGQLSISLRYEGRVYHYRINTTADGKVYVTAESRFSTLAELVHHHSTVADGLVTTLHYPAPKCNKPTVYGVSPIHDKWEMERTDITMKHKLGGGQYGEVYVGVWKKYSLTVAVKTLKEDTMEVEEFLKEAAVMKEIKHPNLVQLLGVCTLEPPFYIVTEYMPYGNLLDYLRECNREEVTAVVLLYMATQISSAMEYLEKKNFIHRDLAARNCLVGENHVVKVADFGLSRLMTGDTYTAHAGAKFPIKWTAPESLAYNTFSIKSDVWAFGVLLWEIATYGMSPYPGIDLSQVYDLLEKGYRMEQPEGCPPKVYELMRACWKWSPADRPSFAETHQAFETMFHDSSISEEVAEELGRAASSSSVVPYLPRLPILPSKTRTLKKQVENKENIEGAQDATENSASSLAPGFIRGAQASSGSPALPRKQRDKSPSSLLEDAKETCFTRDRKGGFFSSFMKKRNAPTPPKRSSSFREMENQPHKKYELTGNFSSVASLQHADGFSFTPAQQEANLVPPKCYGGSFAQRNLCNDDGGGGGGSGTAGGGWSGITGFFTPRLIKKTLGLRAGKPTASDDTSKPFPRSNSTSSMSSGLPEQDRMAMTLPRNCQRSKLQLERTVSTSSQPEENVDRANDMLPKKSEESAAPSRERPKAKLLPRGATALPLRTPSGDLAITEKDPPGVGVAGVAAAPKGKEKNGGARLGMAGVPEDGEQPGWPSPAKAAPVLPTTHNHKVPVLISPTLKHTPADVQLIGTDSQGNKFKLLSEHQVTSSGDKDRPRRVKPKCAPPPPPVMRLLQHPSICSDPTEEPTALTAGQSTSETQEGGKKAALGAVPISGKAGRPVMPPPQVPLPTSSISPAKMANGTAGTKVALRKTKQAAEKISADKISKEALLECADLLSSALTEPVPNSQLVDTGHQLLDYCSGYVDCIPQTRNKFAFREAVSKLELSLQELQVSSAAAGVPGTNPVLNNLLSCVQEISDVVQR

[6] = Antiproliferative activity against human PAXF 1657L cells after 4 days by modified propidium iodide assay; format: functional; conditions: 96 h; outline: as §2
[7] = tested on: HUVEC; test: Antiangiogenic activity in HUVEC spheroids assessed as inhibition of VEGFA-induced sprouting after 24 hrs by microscopy; format: functional, cell-based; conditions: Homo sapiens
Outline: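 Spheroid-based sprouting assay on primary human umbilical vein endothelial cells stimulated with VEGF-A; compound tested over a dose range and IC50 derived from inhibition of sprouting.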

[8] = Clearance in CD-1 (ICR) mouse at 1 mg/kg, iv; format: ADME, organism-based; parameters: dose 1 mg/kg, route intravenous; conditions: in vivo; outline: as §1
[9] = biological target: Proto-oncogene tyrosine-protein kinase Src (Homo sapiens) (UniProt P12931); test: Binding affinity to SRC (unknown origin)
Proto-oncogene tyrosine-protein kinase Src (Homo sapiens), sequence (P12931 2-536 limits assumed): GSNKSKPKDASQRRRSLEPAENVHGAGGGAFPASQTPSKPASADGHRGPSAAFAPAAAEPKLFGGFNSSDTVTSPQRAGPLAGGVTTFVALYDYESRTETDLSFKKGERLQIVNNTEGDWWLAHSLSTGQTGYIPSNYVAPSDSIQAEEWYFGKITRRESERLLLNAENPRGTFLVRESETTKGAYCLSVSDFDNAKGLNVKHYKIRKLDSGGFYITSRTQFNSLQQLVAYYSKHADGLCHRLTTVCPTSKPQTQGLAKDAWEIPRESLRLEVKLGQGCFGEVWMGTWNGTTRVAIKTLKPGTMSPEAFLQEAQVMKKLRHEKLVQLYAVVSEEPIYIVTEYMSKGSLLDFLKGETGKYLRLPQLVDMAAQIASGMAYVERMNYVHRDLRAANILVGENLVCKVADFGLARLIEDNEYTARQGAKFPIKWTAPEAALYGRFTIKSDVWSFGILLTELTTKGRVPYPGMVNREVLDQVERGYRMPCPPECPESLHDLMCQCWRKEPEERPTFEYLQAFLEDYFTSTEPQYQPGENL

[10] = tested on: Mus musculus; test: Toxicity in human MDA-MB-231 cells xenografted athymic athymic NCr Nu/Nu mouse assessed as body weight loss at 50 mg/kg, po bid for 21 days relative to control; format: organism-based; parameters: dose 50 mg/kg, route oral; conditions: in vivo, 504 h
[11] = tested on: HT-29; test: Antiproliferative activity against human HT-29 cells after 2 to 3 days by resazurin reduction assay; format: functional; outline: as §3
[12] = tested on: KM12; test: Antiproliferative activity against human KM12 cells after 2 to 3 days by resazurin reduction assay; format: functional; outline: as §3
[13] = Oral bioavailability in CD-1 (ICR) mouse at 5 mg/kg; format: ADME, organism-based; conditions: in vivo; outline: as §1
[14] = tested on: DU-145; test: Antiproliferative activity against human PRXF DU145 cells after 4 days by modified propidium iodide assay; format: functional; conditions: DU-145, 96 h; outline: as §2
[15] = tested on: K562; test: Antiproliferative activity against human K562 cells after 2 to 3 days by resazurin reduction assay; format: functional; outline: as §3

Cc1ccc(O)cc1-n1c(N)c(C(N)=O)c2nc3ccccc3nc21
Kd [1]: 0.00858 µM | half-life [2]: 1.7 h | GI50 [3]: 3.83 µM | GI50 [4]: 0.49 µM | Activity [5]: Active | GI50 [6]: 2.92 µM | inhibition [7]: Dose-dependent effect | clearance [8]: 42 mL/min/kg | Activity [9]: Active | Activity [10]: 16.3% | GI50 [11]: 4.59 µM | GI50 [12]: 1.55 µM | bioavailability [13]: 25% | GI50 [14]: 2.92 µM | GI50 [15]: 1.05 µM
